# Rows were chosen to be rich in hits. Some 3.6% of all compounds tested hit in one or more screens of this group.
# pPAFAH inh: pPAFAH (human) enzyme inhibition | Q13093 | recombinant pPAFAH, FP-rhodamine probe fluorescence polarization | inhibition, % at 3.39 µM | actives 1.5% (n = 330,000);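 active = inhibition above the mean inhibition across the screen plus 3 SD, cut at about 25% in these data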;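 note: inhibitors block binding of the rhodamine activity-based probe so polarization drops; 0% = enzyme with DMSO and 100% = wells lacking pPAFAH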
# VIM-2 inhibitor: inhibitors of Pseudomonas aeruginosa VIM-2 metallo-beta-lactamase. purified VIM-2, nitrocefin hydrolysis, epi-absorbance fluorescence. inhibition, % at 5.6 µM. actives 0.89% (n = 290,000). AID 1527;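 active = inhibition above the mean of all tested compounds plus 3 SD, cutoff set per screening run, cut at about 7.5% in these data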;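 note: red hydrolysis product quenches plate fluorescence so inhibitors raise well fluorescence; 0% = enzyme with DMSO and 100% = DMSO without enzyme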
# PAFAH1B3 FP inh: inhibitors of human PAFAH1B3; recombinant PAFAH1B3, FP-rhodamine probe, fluorescence polarization; inhibition, % at 3.39 µM; actives 0.28% (n = 340,000); Q15102;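 active = inhibition above the screen-wide average of all tested compounds plus 3 SD, cut at about 25% in these data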;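 note: 0% = enzyme with DMSO only and 100% = wells lacking PAFAH1B3 protein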
# Target sequence (Q15102 whole entry, looked up): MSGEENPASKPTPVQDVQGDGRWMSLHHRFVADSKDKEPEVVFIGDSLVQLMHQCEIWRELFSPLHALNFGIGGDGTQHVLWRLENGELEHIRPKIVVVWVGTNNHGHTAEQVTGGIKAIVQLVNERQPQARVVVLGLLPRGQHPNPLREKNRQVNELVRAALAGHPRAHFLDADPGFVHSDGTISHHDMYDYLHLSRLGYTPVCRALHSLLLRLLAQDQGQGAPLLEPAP
# PAFAH2 FP inh: inhibitors of human PAFAH2; Q99487; recombinant PAFAH2, FP-rhodamine activity probe, fluorescence polarization; inhibition, % at 3.39 µM; actives 0.99% (n = 340,000);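 active = inhibition above the mean over all tested compounds plus 3 SD, cut at about 30% in these data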;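 note: inhibitors block probe labeling of enzyme so polarization drops; 0% = enzyme with DMSO and 100% = wells lacking PAFAH2 protein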
# IMP-1 inh-1: blocks Pseudomonas aeruginosa IMP-1 metallo-beta-lactamase. purified IMP-1, nitrocefin hydrolysis, epi-absorbance fluorescence. inhibition, % at 5.6 µM. actives 0.45% (n = 290,000);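 active = inhibition above the mean plus 3 SD of all compounds in the same screening run, cut at about 4.5% in these data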;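 note: 0% = IMP-1 with DMSO and 100% = DMSO wells lacking enzyme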
#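 assay system = purified recombinant IMP-1 metallo-beta-lactamase enzyme | schedule = 15 min preincubation plus 25 min reaction at 25 °C | signal = Epi-absorbance fluorescence, 480 nm excitation, 530 nm emission | read-out basis = percent inhibition from optical density relative to buffer-blank wells | controls = IMP-1 with DMSO as 0%, enzyme-free DMSO as 100%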
# PAFAH1B2 FP inh: PAFAH1B2 (human) inhibition. P68402. recombinant PAFAH1B2, FP-rhodamine activity probe, fluorescence polarization. inhibition, % at 3.39 µM. actives 1.2% (n = 340,000). AID 492953;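 active = inhibition above the mean of all tested compounds plus 3 SD, cut at about 24% in these data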;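 note: 0% = enzyme with DMSO and 100% = wells lacking PAFAH1B2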
# Target sequence (P68402 whole entry, looked up): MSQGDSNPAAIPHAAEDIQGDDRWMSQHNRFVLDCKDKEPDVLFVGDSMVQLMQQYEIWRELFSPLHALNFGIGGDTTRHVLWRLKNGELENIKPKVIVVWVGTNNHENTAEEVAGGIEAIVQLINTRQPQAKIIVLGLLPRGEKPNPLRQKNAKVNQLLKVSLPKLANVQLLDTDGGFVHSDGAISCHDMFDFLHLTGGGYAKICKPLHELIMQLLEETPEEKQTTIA
# IMP-1 inh-2: IMP-1 inhibition, counter-screen for VIM-2 inhibitors. shares compounds with VIM-2 inhibitor. purified IMP-1, nitrocefin hydrolysis, epi-absorbance fluorescence. inhibition, % at 5.6 µM. 1,300 tested, under 10 active; call rule not given here;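 note: 0% = enzyme with vehicle and 100% = vehicle without enzyme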
# VIM-2 FRET inh: counter-screen for VIM-2 inhibitors: epi-absorbance artifacts via FRET; actives 23% (n = 1,300); shares compounds with VIM-2 inhibitor; purified VIM-2, CCF2 FRET substrate hydrolysis; inhibition, % at 5.6 µM;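 active = inhibition above the mean of all tested compounds plus 3 SD, cut at about 19% in these data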;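 note: 0% = VIM-2 plus DMSO and 100% = no enzyme wells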
# TEM-1 inh: blocks E. coli TEM-1 beta-lactamase in VIM-2 selectivity screen | inhibition, % at 5.6 µM | Purified TEM-1, nitrocefin hydrolysis, epi-absorbance fluorescence | shares compounds with VIM-2 inhibitor | actives 3% (n = 1,300);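 active = inhibition above that campaign's mean inhibition plus 3 SD, cut at about 0.46% in these data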;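 note: 0% = TEM-1 with DMSO and 100% = TEM-1 with 100 µM potassium clavulanate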
# Target sequence (P62593 whole entry, looked up): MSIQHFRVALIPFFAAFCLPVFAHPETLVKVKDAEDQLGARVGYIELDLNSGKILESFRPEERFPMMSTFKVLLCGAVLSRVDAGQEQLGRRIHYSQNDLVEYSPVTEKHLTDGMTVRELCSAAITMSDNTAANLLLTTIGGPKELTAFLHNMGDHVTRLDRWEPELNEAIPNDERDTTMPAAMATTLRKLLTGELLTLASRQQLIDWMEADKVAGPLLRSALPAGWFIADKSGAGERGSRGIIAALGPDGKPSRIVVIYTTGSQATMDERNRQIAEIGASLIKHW
# VIM-2 confirm 2: confirmation of P. aeruginosa VIM-2 metallo-beta-lactamase inhibitors; shares compounds with VIM-2 inhibitor; purified VIM-2, nitrocefin hydrolysis, epi-absorbance; inhibition, % at 5.6 µM; actives 96% (n = 1,300);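 active = inhibition of the VIM-2 beta-lactamase enzyme above about 11% from the earlier first-round screen, limit read from the data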;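 note: 0% = VIM-2 with DMSO and 100% = buffer wells without enzyme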
# * marks the source's active call; other numbers are inactive results; x = no result given.
SMILES,pPAFAH inh,VIM-2 inhibitor,PAFAH1B3 FP inh,PAFAH2 FP inh,IMP-1 inh-1,PAFAH1B2 FP inh,IMP-1 inh-2,VIM-2 FRET inh,TEM-1 inh,VIM-2 confirm 2
CCC(=O)Nc1c(S(=O)(=O)c2ccccc2)c2nc3ccccc3nc2n1C(C)c1ccccc1 (configuration not stated),8.8,-2.4,-0.6,16.2,-2.2,1.4,x,x,x,x
CCc1nc2cc(C)nn2c2nc3ccccc3n12,-7.8,16.2*,4.3,10.1,-0.1,-0.5,-3.1,3.7,-4.6,26.4*
CCOc1ccc(CCNC(=O)c2ccc(=O)[nH]c2)cc1OCC,1.3,26.7*,7.8,-1.8,-2.5,5.4,-2.4,-3.9,-1.2,2.2
C=CCSc1nnc(NC(=O)CSc2nc(CCC)cc(=O)[nH]2)s1,2.5,-1.5,6.9,6.4,-2.3,-1.7,x,x,x,x
Cn1c2ccccc2c(=O)c2cc(C#CC3(O)CCCCC3)ccc21,2.7,3.1,6.5,-0.6,-5.1,-4.2,x,x,x,x
Cc1cc(C)nc(/N=C2/NC(=O)CS2)n1,-1.7,1.0,2.6,2.9,-0.4,4.0,x,x,x,x
Nc1nc(=S)c2ncn(C3OC(CO)C(O)C3O)c2[nH]1 (configuration not stated),9.6,21.6*,13.5,17.8,0.4,10.0,-1.1,31.0*,-6.2,26.0*
Cn1c(=O)c2c(nc(N3CCCCC3)n2CCNC2=NCCC2)n(C)c1=O,-1.9,20.2*,6.2,3.1,0.3,5.8,-3.2,2.2,-6.5,36.0*
COC(=O)c1ccc(NC(=O)CN2C(=O)c3ccccc3S2(=O)=O)cc1,-6.5,-3.4,0.8,-2.2,-0.8,1.1,x,x,x,x
Cc1nn2c(-c3ccc(S(=O)(=O)N4CCN(CCO)CC4)o3)nnc2c2ccccc12,0.9,25.8*,5.1,11.2,-0.3,7.1,-2.0,7.6,-2.8,34.7*
CCOC(=O)CC1C(=O)NCCN1C(=O)c1ccc(Cl)c(Cl)c1 (configuration not stated),3.8,-1.7,-2.2,1.0,-2.2,12.3,x,x,x,x
Cn1c2ccccc2c(=O)c2ccc(F)cc21,-4.2,13.0*,-1.9,-2.6,-4.5,0.5,-2.4,-22.5,-9.5,23.6*
Cc1cccc(NC(=O)COC(=O)C2C3CC4OC(=O)C2C4C3)c1C (configuration not stated),-2.9,-4.3,-2.0,7.1,-1.0,2.9,x,x,x,x
O=C(NC1(C(F)(F)F)OCCO1)c1ccc(F)cc1,-0.4,-2.3,3.5,-3.4,-2.5,5.2,x,x,x,x
CCN(CC)CCSc1nnc2c3cc(F)ccc3n(Cc3ccccc3)c2n1,1.7,22.8*,3.7,5.0,-1.3,-1.6,-3.0,2.9,-6.5,37.0*
O=C1c2ccccc2-c2nc3ccccc3cc21,4.9,12.3*,2.0,13.1,-4.1,2.2,-3.9,0.4,-11.2,17.4*
C=CCc1c(C)nc(SC)nc1Nc1ccc(C(=O)O)cc1,-0.1,1.1,4.8,-1.2,-2.7,7.2,x,x,x,x
O=C(Nc1ccccc1)ON=C1c2ccccc2-c2ccccc21,-6.6,0.4,20.6,-1.7,2.2,6.0,x,x,x,x
O=C(NNC(=S)Nc1ccccc1Cl)c1ccccc1Br,x,-6.4,6.3,-5.2,-3.9,1.3,x,x,x,x
CCSc1nnc2ccc(-c3ccc(OC)c(OC)c3)nn12,3.8,31.3*,0.2,5.4,-3.6,2.7,-4.2,0.8,-8.5,43.9*
COC(=O)c1c(NC(=O)c2ccc(S(=O)(=O)N3CCOCC3)cc2)sc2c1CCN(C)C2,5.1,77.6*,x,x,-1.4,x,-2.1,-0.5,-6.6,85.0*
Cc1c(OC(C)C(=O)NCc2cccnc2)ccc2c3c(c(=O)oc12)CCCC3 (configuration not stated),3.3,13.6*,-2.1,4.1,-1.5,3.8,-2.2,-3.4,-11.9,24.0*
C=CCn1c(C2CC2)n[nH]c1=S,2.9,15.2*,9.1,2.0,-2.4,2.0,-3.1,36.5*,-6.9,23.1*
Nc1ccccc1SCC1CSc2nc3ccccc3c(=O)n21 (configuration not stated),3.9,-1.9,0.5,4.0,-1.9,-6.8,x,x,x,x
COc1cccc(NC(=O)c2sc3nc(N4CCOCC4)c4c(c3c2N)CCCC4)c1,10.5,0.9,7.5,3.2,-3.9,7.6,x,x,x,x
SMILES,pPAFAH inh,VIM-2 inhibitor,PAFAH1B3 FP inh,PAFAH2 FP inh,IMP-1 inh-1,PAFAH1B2 FP inh,IMP-1 inh-2,VIM-2 FRET inh,TEM-1 inh,VIM-2 confirm 2
CCN(CC)CCSc1nnc2c3ccccc3n(Cc3ccccc3)c2n1,7.2,31.1*,-11.8,-1.5,-3.1,2.2,-2.5,3.7,-9.8,48.6*
Cc1cccc(C(=O)Nc2nnc(SCC(=O)NCc3ccco3)s2)c1,0.9,17.9*,11.2,3.8,-0.6,8.2,-3.1,36.6*,-6.5,24.4*
CCOC(=O)C1=C(CSc2nc3c(cc2C#N)CN(C)CC3)OC(N)=C(C#N)C1c1ccccc1 (configuration not stated),17.0,-0.4,8.7,11.5,-1.1,6.0,x,x,x,x
C=CCn1c(CSc2ccc(C)cc2)n[nH]c1=S,2.5,-0.5,7.6,-12.2,-0.6,4.7,x,x,x,x
Cc1ccc(-c2n[nH]c(=S)n2-c2ccccc2)cc1,1.9,13.0*,7.8,-6.7,-3.1,10.6,-3.5,34.6*,-7.9,22.8*
Cc1cccc(C2c3[nH]c4ccccc4c3CCN2C(=O)c2cc(CC(C)C)[nH]c(=O)n2)n1 (configuration not stated),0.4,24.1*,2.9,4.4,-1.8,5.5,-3.8,57.6*,-4.6,35.9*
Cc1cccc(C(=O)c2ccccc2C(=O)O)c1O,0.9,21.7*,-3.3,10.6,-0.5,3.9,-3.1,30.0*,-5.8,16.7*
CC(C)(C)N/N=C1\CC(c2ccccc2)Oc2ccccc21 (configuration not stated),2.0,-2.8,2.4,0.3,-3.5,0.9,x,x,x,x
Cc1occc1C(=O)N/N=C/C1=C(N2CCOCC2)C(=C\c2ccc(Cl)cc2)/CC1,8.4,-2.1,2.6,-4.9,-1.7,-1.5,x,x,x,x
CCCc1cc(=O)oc2cc(C)cc(OCC(=O)Nc3ccc(CN4CCOCC4)cc3)c12,5.3,13.7*,14.3,0.9,-0.7,-2.1,-4.0,-2.0,-7.8,20.3*
C/C(Cl)=C\Cn1c(NCCCn2ccnc2)nc2c1c(=O)n(C)c(=O)n2C,1.1,31.1*,-6.3,-0.6,-4.9,0.9,-4.2,-2.6,-7.1,49.4*
CC(C)(C)C(=O)Nc1nnc(SCC(=O)NCc2cccs2)s1,2.4,56.3*,-4.8,-9.5,-1.5,17.1,-2.6,78.6*,-6.3,61.3*
Cc1cc(NC(=O)Cc2ccccc2C)no1,5.0,-2.1,14.6,0.4,-2.6,6.3,x,x,x,x
CC1(C)Cc2c(c(-c3ccco3)nc3sc4c(NCCN5CCOCC5)ncnc4c23)CO1,9.7,-3.1,2.7,-5.0,1.4,7.8,x,x,x,x
COc1ccc(S(=O)(=O)Nc2cccc3c2O[C@H](CN(C)Cc2ccc(Cl)c(Cl)c2)[C@@H](C)CN([C@H](C)CO)C3=O)cc1,5.8,x,0.2,-1.8,x,-1.7,x,x,x,x
